# Bioassay records: PubChem BioAssay, several laboratories
# The sample as a whole holds a higher share of hits than the screen did.
# ABCG2 inh – human ABCG2 inhibition, ABCB1 as counter-screen; hit rate 0.1% among 190,000; Q9UNQ0; AID 1325; inhibition, % at 6.6 µM; IgMXP3 cells, JC-1 efflux, flow cytometry;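 active = inhibition above 80%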;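 also: 0% = DMSO and 100% = nicardipine control wells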
#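 Measure – % inhibition of efflux relative to nicardipine and DMSO · Test system – ABCG2 IgMXP3 and barcoded ABCB1 CCRF-Adr cell mix · Control set – nicardipine as high control, DMSO as low control · Compound – one concentration, 6.6 µM final · Signal – flow cytometry of retained JC-1 fluorescence · Timing – 10 min exposure at 25 °C with rotation, no wash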
# Avidin fluor – avidin bead compound fluorescence profile | Avidin beads, compound fluorescence 488/530 nm, flow cytometry; active compounds read high | fluorescence (KMESF) at 10 µM | hit rate 0.38% among 220,000; in the data active = fluorescence above about 47
# L major viab – reduces viability of Leishmania major promastigotes; resazurin fluorescence viability; inhibition, % at 10 µM; hit rate 9% among 200,000;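 also: promastigotes grown with compound for 44 hours at 28 °C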
# ABCB1 inh – inhibitors of human ABCB1 transporter, ABCG2 counter-screen. P08183. CCRF-Adr cells, JC-1 efflux, flow cytometry. inhibition, % at 6.6 µM. hit rate 0.067% among 190,000. AID 1326; in the data active = inhibition above about 40%;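 also: 0% = vehicle and 100% = reference inhibitor; higher value means more JC-1 retained so stronger ABCB1 efflux block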
# PKD1 kinase inh – blocks activity of human protein kinase D1 | Q15139 | PKD1 kinase fluorescence polarization assay | inhibition, % (concentration not given with the values) | hit rate 0.056% among 200,000 | AID 797
# Target sequence (Q15139 whole entry, looked up): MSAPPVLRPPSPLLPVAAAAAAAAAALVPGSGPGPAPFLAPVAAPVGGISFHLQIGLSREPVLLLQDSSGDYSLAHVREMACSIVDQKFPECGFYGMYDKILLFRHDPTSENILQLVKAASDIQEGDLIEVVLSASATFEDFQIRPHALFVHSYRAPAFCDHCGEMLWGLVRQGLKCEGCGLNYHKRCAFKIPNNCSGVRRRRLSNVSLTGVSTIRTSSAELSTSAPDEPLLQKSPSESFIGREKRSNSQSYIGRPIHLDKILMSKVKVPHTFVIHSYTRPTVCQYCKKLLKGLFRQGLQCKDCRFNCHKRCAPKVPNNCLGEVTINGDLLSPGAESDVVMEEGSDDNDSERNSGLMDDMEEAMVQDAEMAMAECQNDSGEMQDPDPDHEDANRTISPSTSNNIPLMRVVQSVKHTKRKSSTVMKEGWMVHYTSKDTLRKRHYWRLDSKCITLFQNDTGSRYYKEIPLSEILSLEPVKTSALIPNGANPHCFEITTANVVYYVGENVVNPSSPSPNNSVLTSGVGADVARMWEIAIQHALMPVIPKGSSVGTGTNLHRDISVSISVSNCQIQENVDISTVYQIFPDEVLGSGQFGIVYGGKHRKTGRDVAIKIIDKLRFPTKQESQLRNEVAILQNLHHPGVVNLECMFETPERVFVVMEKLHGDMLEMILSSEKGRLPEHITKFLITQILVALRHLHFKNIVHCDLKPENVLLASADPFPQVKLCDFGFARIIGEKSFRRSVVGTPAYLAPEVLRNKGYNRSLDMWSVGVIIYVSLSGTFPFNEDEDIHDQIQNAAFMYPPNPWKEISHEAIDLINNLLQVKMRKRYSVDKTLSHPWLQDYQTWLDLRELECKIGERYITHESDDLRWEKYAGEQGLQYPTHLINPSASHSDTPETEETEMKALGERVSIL
# GSH fluor – GSH bead compound fluorescence profile; AID 1776; fluorescence (KMESF) at 10 µM; GSH beads flow cytometry, compound fluorescence 488/530 nm; active compounds read high; hit rate 0.25% among 190,000; in the data active = fluorescence above about 89;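 also: glutathione beads carrying GST-tagged Bcl family fusion proteins plus one bare bead set; values are compound well signal with DMSO vehicle wells as background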
# Starred values were filed as active, the others as inactive; · = no result shown. Rule as the data show it, unless noted: active = inhibition above about 50%; inactive = the rest.
SMILES,ABCG2 inh,Avidin fluor,L major viab,ABCB1 inh,PKD1 kinase inh,GSH fluor
COc1cc(-c2cc(C(=O)NN3CCN(C)CC3)c3ccccc3n2)cc(OC)c1OC,-2.4,14,90.9*,1.4,-12.9,5
c1ccc(OCCOCCN2CCOCC2)cc1,1.3,8,5.2,0.4,-0.7,17
CC(Oc1ccccc1)C(=O)N1CCN=C1SCc1ccc(F)cc1 (centres undefined),·,7,·,·,·,·
Cc1cc(C)cc(NC(=O)CCN2CCCC2)c1,1.0,10,-3.6,0.5,0.8,11
CCOC(=O)N1CCN(C(=O)c2noc(C(C)C)c2[N+](=O)[O-])CC1,4.8,5,-3.9,1.3,-9.5,14
COc1cc(C=C(c2nc3ccccc3s2)c2nc3ccccc3s2)cc(OC)c1O,-3.5,6,95.3*,0.4,-0.9,9
CC(C)N1C(=O)CSC1c1ccc(Br)cc1 (centres undefined),-0.6,20,-5.8,0.0,-5.9,10
Cc1ccc(S(=O)(=O)NCC(=O)OCC(=O)c2c(N)n(C)c(=O)n(C)c2=O)cc1,3.0,12,-3.5,4.8,-6.2,18
CCOc1cc(NC(=S)NCC2CCCO2)c(OCC)cc1NC(=O)c1ccccc1C (centres undefined),4.1,36,-3.8,1.1,-1.2,21
Clc1ccc(OCc2noc(-c3ccsc3)n2)c(Cl)c1,·,3,·,·,·,·
COc1ccccc1CN1C[C@@H]2C[C@@H](c3[nH]c4c(C)cccc4c3C)N3CCC[C@@]23C1=O,-0.9,5,53.1*,0.2,-0.9,10
O=C(C1CCCN(S(=O)(=O)c2cccs2)C1)N1CCN(C2CCCCC2)CC1 (centres undefined),0.7,16,83.0*,0.7,-1.9,42
CCCOc1ccc2ccccc2c1/C=N/n1c(C)nnc1-n1nc(C)cc1C,48.6,16,51.0*,2.1,-8.9,34
CC1=CC(=O)C=C(C)C1=NOC(=O)c1cccc([N+](=O)[O-])c1,4.2,7,84.0*,0.5,0.8,22
COc1ccc(C(=O)/C=C/C(=O)N(Cc2ccc3c(c2)OCO3)C(C(=O)NC2CCCCC2)c2ccncc2)c(O)c1 (centres undefined),3.0,4,54.8*,4.1,-5.9,19
Fc1ccc(Cn2nnc(-c3ccc(CN4CCOCC4)cc3)n2)cc1,2.3,4,95.1*,0.8,-6.1,35
CCOc1cc(NC(=S)Nc2ccccc2)c(OCC)cc1NC(=O)c1ccccc1,3.9,6,87.9*,0.8,-4.7,58
Cc1cccc(/N=C/c2c(O)ccc3oc4c(c23)CCCC4)n1,24.1,4,91.2*,1.2,5.5,12
CN(C)S(=O)(=O)c1cc(NC(=O)CSc2nn(-c3ccc(Cl)cc3)c(=S)s2)ccc1Cl,-1.7,12,92.7*,-0.8,-5.8,3
CCOC(=O)N1CCC(N2CCN(c3cc(C)ccc3C)CC2)CC1,0.5,16,94.8*,0.2,-0.1,9
O=C1[C@@H]2[C@@H]3C[C@@H]([C@H]4ON=C(c5ccc(Cl)cc5)[C@@H]34)[C@@H]2C(=O)N1C1CCCCC1,1.6,14,-4.5,0.8,-0.3,20
O=C(O)CCSc1ccccn1,1.2,7,-2.9,0.3,-3.1,16
COc1ccc(NC(=O)CC(=O)Nc2ccc(OC)cc2OC)c(OC)c1,1.8,79*,-5.4,0.2,-4.6,31
COc1ccc(C(=O)CN2C3=NCCCN3c3ccccc32)cc1OC,0.6,5,-7.9,-0.2,-8.6,19
CCOC(=O)C1(CCCc2ccccc2)CCN(C(=O)C(C)n2cncn2)CC1 (centres undefined),3.1,4,1.3,1.0,-0.2,10
SMILES,ABCG2 inh,Avidin fluor,L major viab,ABCB1 inh,PKD1 kinase inh,GSH fluor
COc1cc(/C=C2\SC(=Nc3ccccc3)N(CCc3c[nH]c4ccccc34)C2=O)ccc1OC(C)C(=O)O (centres undefined),-2.3,16,-7.4,-0.4,7.8,16
CCN(CC)C(=O)CSc1nc(O)cc(=O)n1C,-0.8,11,-2.4,-0.3,-5.4,15
c1ccc(-c2nc(NCCCN3CCOCC3)c3ccccc3n2)cc1,3.6,11,62.2*,1.4,-5.0,8
CC(C)CCn1c(N2CCN(Cc3ccccc3)CC2)nc2c1c(=O)[nH]c(=O)n2C,·,·,-3.0,·,-10.1,·
Cc1ccc(Cl)cc1NC(=S)N(CCCN1CCOCC1)Cc1ccco1,7.1,12,2.0,3.0,13.9,10
COc1ccc(-c2csc3ncnc(Cl)c23)cc1,1.8,11,5.6,0.3,1.9,10
CC1CN(CCCCOc2ccc3ccccc3c2)CC(C)O1 (centres undefined),1.1,6,90.2*,0.2,-0.9,10
CCOC(=O)c1ccc2nc(CCC(=O)N[C@H](C(=O)OC)C(C)C)c(=O)n(CC)c2c1,2.2,10,5.9,0.5,11.6,22
O=C(NCCCN1CCN(c2ccccc2F)CC1)C1CCC(=O)N1C1CCCC1 (centres undefined),18.7,7,-5.1,1.5,-5.0,14
CCc1ccc2[nH]c(=O)c(C(c3nnnn3Cc3ccccc3)N3CCOCC3)cc2c1 (centres undefined),1.6,3,96.0*,1.1,-20.4,14
COc1cc(CNc2nnnn2C)ccc1OCc1c(F)cccc1Cl,10.1,9,-11.0,0.3,-12.1,14
CCOC(=O)Cc1c(C)nc2c(-c3ccc(OC)cc3)c(C)nn2c1C,1.1,4,0.2,0.4,-7.8,17
COc1ccc(-c2csc(N(CC3CCCO3)C(=O)c3cccs3)n2)cc1 (centres undefined),7.8,17,82.2*,0.8,8.7,11
CC1CC(C)(C)NC(=S)N1CCCC(=O)N1CCN(c2ccccc2F)CC1 (centres undefined),-1.2,14,60.5*,0.3,-4.5,9
COCCCn1c(SCC(=O)N2CCc3ccccc32)nnc1-c1ccoc1C,·,·,-1.9,·,-13.1,·
O=C(COC(=O)c1ccc(Cl)c([N+](=O)[O-])c1)Nc1ccccc1OC(F)F,27.4,8,58.0*,-0.4,-3.8,4
COCCN(C(=S)Nc1c(C)cc(C)cc1C)C(C)c1cccs1 (centres undefined),13.3,8,97.9*,-0.5,1.0,11
Cc1[nH]c2ccccc2c1N=Nc1cccc(C(=O)O)c1,0.9,17,3.4,0.4,2.5,8
O=C(Nc1ccc2c(c1)OCO2)C1CCN(C(=O)c2ccc(Cl)cc2)CC1,1.7,12,-5.0,0.4,-5.9,25
COc1cc(C(=O)Oc2c(CN3CCOCC3)cc(Cl)c3cccnc23)cc(OC)c1OC,1.4,8,100.5*,2.0,-8.8,24
O=C(/C=C/c1ccc(O)cc1)c1ccccc1,·,3,·,·,·,·
O=C(Nc1cccn(Cc2ccc(F)cc2)c1=O)NC1CCCCC1,18.9,13,83.3*,0.8,-14.1,35
Cc1ccc(OCCn2c(=S)[nH]c3c(N)ncnc32)cc1,6.7,19,-6.3,-1.5,5.5,14
